Each block holds one molecule with its values, some of them ahead of it. Activity calls are given as the source filed them. The calls are words filed in the database; no cut-off is given here.
What was measured:
[1] = system: Rattus norvegicus; assay: Anticonvulsant activity against po dosed albino Sprague-Dawley rat […] by maximal electroshock seizure test; type: functional
Outline: (§1)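 Male albino Sprague-Dawley rats dosed ip or orally under the NIH Anticonvulsant Screening Program, tested by maximal electroshock seizure.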

[2] = Toxicity in po dosed albino Sprague-Dawley rat assessed as behavioral toxicity after 0.25 to 4 hrs; type: organism-based; details: in vivo
Outline: (§2)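 Male albino Sprague-Dawley rats dosed ip or orally, scored for behavioral toxicity (neurological impairment). TD50 is in mg/kg, taken at the time of peak effect.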

[3] = system: Rattus norvegicus; assay: Anticonvulsant activity against po dosed albino Sprague-Dawley rat after 0.25 to 4 hrs by maximal electroshock seizure test; type: functional; outline: as §1
[4] = Toxicity in ip dosed albino Sprague-Dawley rat assessed as behavioral toxicity after 0.25 to 4 hrs; type: organism-based; details: in vivo; outline: as §2
[5] = system: Rattus norvegicus; assay: Anticonvulsant activity against ip dosed albino Sprague-Dawley rat after 0.25 to 4 hrs by maximal electroshock seizure test; type: functional; outline: as §1
[6] = Toxicity in ip dosed albino CF1 mouse after 0.25 to 4 hrs by rotorod test; type: organism-based; details: in vivo
[7] = system: Mus musculus; assay: Anticonvulsant activity against ip dosed albino CF1 mouse after 0.25 to 4 hrs by subcutaneous pentylenetetrazol test; type: functional
[8] = system: Mus musculus; assay: Anticonvulsant activity against ip dosed albino CF1 mouse after 1 to 4 hrs by 6 Hz psychomotor seizure test; type: functional
[9] = system: Mus musculus; assay: Anticonvulsant activity against ip dosed albino CF1 mouse after 4 hrs by maximal electroshock seizure test; type: functional
[10] = organism: Rattus norvegicus; assay: Inhibition of Na+ channel in rat embryonic cortical neurons assessed as frequency-dependent inactivation at 20 uM by whole cell voltage clamp technique relative to control
[11] = organism: Rattus norvegicus; assay: Inhibition of Na+ channel in rat embryonic cortical neurons assessed as fast inactivation at 20 uM by whole cell voltage clamp technique (reference value: -53.9 +/- 1.2 mV)
Outline: (§3)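 Embryonic day 19 rat cortical neurons by whole-cell voltage clamp at room temperature, with protocols mostly as for CAD cells. 20 μM compared with 0.1% DMSO. Activation from 15-ms pulses, −70 to +80 mV; conductance G = I/(Vm − Vrev); Boltzmann fits giving V1/2 and k. Mean ± SEM; ANOVA with post-hoc test.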

[12] = organism: Rattus norvegicus; assay: Inhibition of Na+ channel in rat embryonic cortical neurons assessed as steady state activation at 20 uM by whole cell voltage clamp technique relative to control; outline: as §3
[13] = organism: Rattus norvegicus; assay: Inhibition of Na+ channel in rat embryonic cortical neurons assessed as slow inactivation at 20 uM by whole cell voltage clamp technique; outline: as §3
[14] = system: CAD; assay: Inhibition of Na+ channel in mouse CAD cells assessed as frequency-dependent inactivation at 10 uM by whole cell voltage clamp technique relative to control; type: cell-based
Outline: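 Frequency (use)-dependent inhibition of Na+ currents in CAD cells by whole-cell voltage clamp at room temperature. Current trend and amplitude at 10 μM compared with control.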

[15] = system: CAD; assay: Inhibition of Na+ channel in mouse CAD cells assessed as fast inactivation by whole cell voltage clamp technique; type: cell-based
Outline: (§4)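 Steady-state fast inactivation in CAD cells by whole-cell voltage clamp at room temperature. Cells held at −80 mV, given 500-ms prepulses from −120 to −10 mV in 10-mV steps, then a 20-ms step to 0 mV. Curves fitted with a single Boltzmann; V1/2 shift compared with 0.1% DMSO by ANOVA and Dunnett's test. Mean ± SEM.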

[16] = system: CAD; assay: Inhibition of Na+ channel in mouse CAD cells assessed as hyperpolarizing shift at 30 uM by whole cell voltage clamp technique (reference value: -71.6 +/- 0.6 mV); type: cell-based; outline: as §4
[17] = system: CAD; assay: Inhibition of Na+ channel in mouse CAD cells assessed as hyperpolarizing shift at 1 uM by whole cell voltage clamp technique (reference value: -71.6 +/- 0.6 mV); type: cell-based; outline: as §4
[18] = organism: Rattus norvegicus; assay: Protective index, ratio of TD50 for albino Sprague-Dawley rat to ED50 for albino Sprague-Dawley rat; type: functional
Outline: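 Protective index is TD50/ED50, both from orally dosed male Sprague-Dawley rats. TD50 is for behavioral toxicity and ED50 is for maximal electroshock seizure.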

[19] = Inhibition of Na+ channel in mouse CAD cells assessed as slow inactivation by whole cell voltage clamp technique; type: cell-based
Outline: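 CAD cells (Ham's F12/EMEM, 8% FBS, 37 °C, 5% CO2) by whole-cell voltage clamp at room temperature. Na+ channel slow inactivation measured at −50 mV; IC50 is the concentration at which half of the channels reach a slow-inactivated state.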

[20] = system: Rattus norvegicus; assay: Anticonvulsant activity against po dosed albino Sprague-Dawley rat after 2 hrs by maximal electroshock seizure test; type: functional; outline: as §1
[21] = system: Rattus norvegicus; assay: Toxicity in ip dosed albino Sprague-Dawley rat assessed as behavioral toxicity after 2 hrs; type: organism-based; details: in vivo; outline: as §2
[22] = system: Rattus norvegicus; assay: Anticonvulsant activity against ip dosed albino Sprague-Dawley rat after 2 hrs by maximal electroshock seizure test; type: functional; outline: as §1
[23] = system: Mus musculus; assay: Toxicity in ip dosed albino CF1 mouse after 6 hrs by rotorod test; type: organism-based; details: in vivo
[24] = system: Mus musculus; assay: Anticonvulsant activity against ip dosed albino CF1 mouse after 4 hrs by subcutaneous pentylenetetrazol test; type: functional; details: albino CF1, 4 h
[25] = system: Mus musculus; assay: Anticonvulsant activity against ip dosed albino CF1 mouse after 1 hr by 6 Hz psychomotor seizure test; type: functional
[26] = system: Mus musculus; assay: Anticonvulsant activity against ip dosed albino CF1 mouse after 0.5 hrs by maximal electroshock seizure test; type: functional
[27] = system: Mus musculus; assay: Anticonvulsant activity against ip dosed albino CF1 mouse after […] by maximal electroshock seizure test; type: functional
[28] = system: Mus musculus; assay: Anticonvulsant activity against ip dosed albino CF1 mouse after 0.5 to 4 hrs by subcutaneous pentylenetetrazol test; type: functional
[29] = Toxicity in ip dosed albino Sprague-Dawley rat assessed as behavioral toxicity after 0.25 to 0.5 hrs; type: organism-based; details: in vivo; outline: as §2
[30] = system: Rattus norvegicus; assay: Anticonvulsant activity against ip dosed albino Sprague-Dawley rat after 0.25 to 0.5 hrs by maximal electroshock seizure test; type: functional; outline: as §1
[31] = system: Mus musculus; assay: Anticonvulsant activity against ip dosed albino CF1 mouse after 0.25 to 2 hrs by subcutaneous pentylenetetrazol test; type: functional
[32] = system: Mus musculus; assay: Anticonvulsant activity against ip dosed albino CF1 mouse after 0.5 to 4 hrs by 6 Hz psychomotor seizure test; type: functional
[33] = system: Mus musculus; assay: Anticonvulsant activity against ip dosed albino CF1 mouse after 0.25 to 1 hr by maximal electroshock seizure test; type: functional
[34] = system: Mus musculus; assay: Anticonvulsant activity against ip dosed albino CF1 mouse after 0.25 to 4 hrs by maximal electroshock seizure test; type: functional

Compound: O=C1NC(=O)C(c2ccccc2)(c2ccccc2)N1 [PHENYTOIN]
- ED50 [1]: 30 mg/kg

Compound: Cl.NCc1ccc(-c2ccc(F)cc2)cc1
- TD50 [2]: > 30 mg/kg
- ED50 [3]: > 30 mg/kg
- TD50 [4]: > 30 mg/kg
- ED50 [5]: > 30 mg/kg
- TD50 [6]: > 50 mg/kg
- ED50 [7]: > 50 mg/kg
- ED50 [8]: < 100 mg/kg
- ED50 [9]: 50 mg/kg

- inhibition [10]: inactive
- V1/2 [11]: -69.6 mV
- inhibition [12]: inactive
- inhibition [13]: Active
- IC50 [19]: 2700 nM
Compound: Cl.NCc1ccc(-c2cccc(OC(F)(F)F)c2)cc1
- inhibition [14]: inactive
- inhibition [15]: inactive
- V1/2 [16]: 26.5 mV
- V1/2 [17]: 11.2 mV
- Ratio TD50/ED50 [18]: >57
- TD50 [2]: > 500 mg/kg
- ED50 [20]: 8.7 mg/kg
- TD50 [21]: 72 mg/kg
- ED50 [22]: 16 mg/kg
- TD50 [23]: 81 mg/kg
- ED50 [24]: 81 mg/kg
- ED50 [25]: 43 mg/kg
- ED50 [26]: 25 mg/kg

Compound: CCCC(CCC)C(=O)O [VALPROIC ACID]
- ED50 [27]: 270 mg/kg

Compound: COc1cccc(-c2ccc(CN)cc2)c1.Cl
- TD50 [2]: > 30 mg/kg
- ED50 [3]: > 30 mg/kg
- TD50 [4]: > 30 mg/kg
- ED50 [5]: > 30 mg/kg
- TD50 [6]: > 100 mg/kg
- ED50 [28]: > 100 mg/kg
- ED50 [25]: 100 mg/kg
- ED50 [27]: < 100 mg/kg

Compound: Cl.NCc1ccc(-c2cccc(Cl)c2)cc1
- TD50 [2]: > 30 mg/kg
- ED50 [3]: > 30 mg/kg
- TD50 [29]: 65 mg/kg
- ED50 [30]: 65 mg/kg
- TD50 [6]: > 100 mg/kg
- ED50 [31]: < 100 mg/kg
- ED50 [32]: < 100 mg/kg
- ED50 [33]: < 100 mg/kg

Compound: Cl.NCc1ccc(-c2ccc(Cl)cc2)cc1
- TD50 [2]: > 30 mg/kg
- ED50 [3]: > 30 mg/kg
- TD50 [4]: > 30 mg/kg
- ED50 [5]: > 30 mg/kg
- TD50 [6]: > 50 mg/kg
- ED50 [7]: > 50 mg/kg
- ED50 [8]: < 100 mg/kg
- ED50 [34]: > 50 mg/kg

— ChEMBL document CHEMBL2401663, “(Biphenyl-4-yl)methylammonium chlorides: potent anticonvulsants that modulate Na+ currents” (J Med Chem, 2013)
